An excerpt weighted towards active compounds, which were near 1.9% of everything screened.
bCat nuc transl: alters nuclear translocation of beta-catenin in HeLa cells. nuclear translocation activity, % at 5 µM. immunofluorescence imaging. hit rate 0.3% among 190,000;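 active = nuclear translocation activity above 50% at 5 µM, with a well cell count of 50 or more; inconclusive = wells under 50 cells across six images, flagged as toxic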;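 note: per-cell ratio of nuclear to cytoplasmic median beta-catenin stain intensity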
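Test system: HeLa cells, endogenous beta-catenin; Compound: single 5 µM dose plus 0.02–20 µM confirmation series; Times: compound exposure 24 h at 37°C; Signal: fluorescence imaging of beta-catenin antibody stain plus DAPI; Read-out: % activation, nuclear-to-cytoplasmic median beta-catenin signal ratio per cell.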
Ins promoter up: MIN6 insulin promoter up-regulation. MIN6 insulin promoter-GFP reporter, high-content imaging; active compounds read high. z-score at 5 µM. hit rate 0.3% among 190,000. AID 1625;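 active = z-score above 3 at 5 µM with at least 500 cells counted in the well; inconclusive = wells under 500 cells, flagged as cytotoxic or low count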
Autophagy HCS: modulators of autophagy; AID 463193; hit rate 0.98% among 190,000; MEF GFP-LC3 puncta imaging; test concentration mostly 10 µM; calls only at 10 µM (by protocol);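 active = percentage of spot-positive cells more than 3 SD above its plate mean, without a fluorescence outlier flag or 80% toxicity; inconclusive = no clear call, values can overlap the other calls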
MT stabilize HCS: microtubule stabilization, imaging screen | HeLa tubulin immunostaining HCS, 24 h; share of cells brighter than vehicle mean+2SD | % tubulin-high responders, % at 10 µM | hit rate 0.83% among 200,000 | AID 2205;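 active = plate Z-score above 3 for both tubulin-high and condensed-nucleus cell shares, with cell loss under 80%, at 10 µM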;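 note: anti alpha tubulin signal scored within the nucleus-defined area of each cell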
A number is an active result; - = inactive; ? = inconclusive; . = no result shown; + = active, no number.

SMILES	bCat nuc transl	Ins promoter up	Autophagy HCS	MT stabilize HCS
c1ccc2c(CCNc3ncnc4nc[nH]c34)c[nH]c2c1	-	.	-	17
Cc1ccc(/C=N/NC(=O)c2cc(C3CC3)nc3ccccc23)o1	-	?	-	22.8
Cc1c(C(=O)OCCOc2ccc(Br)cc2)sc(=S)n1C	-	-	-	-
CCO[C@@H]1OC(C(=O)NCc2ccccc2)=C[C@H](C2CC2)[C@H]1CCCO	-	-	-	-
Cc1ccc(/C=N/NC(=O)c2ccoc2C)o1	-	-	-	-
COCC1=C(C(=O)OC)C(c2ccco2)n2ncnc2N1 (stereo not drawn)	-	-	.	.
COc1ccccc1NC(=O)N1CCC(c2nc3cc(C)c(C)cc3[nH]2)CC1	-	.	+	18.1
CCn1c2ccccc2c2cc(NC(=O)c3cccc(OC)c3)ccc21	-	-	-	30.8
O=C(CSc1ncn[nH]1)Nc1c(F)cc(F)cc1Br	-	-	-	-
CCN(CC)S(=O)(=O)c1ccc2c3c(cccc13)C(=O)N2	-	-	+	-
CCCSc1nc(C)nc2c1c(=O)n(C)c(=O)n2C	-	-	+	-
CC(C)OC(=O)c1c2c(n3ccccc13)C(=O)c1ccccc1C2=O	-	11.7	-	-
CC(=O)c1ccc(OCCCC(=O)n2nnc3ccccc32)cc1	-	-	+	-
O=C(O/N=C/C1=C(Cl)c2ccccc2CC1)c1ccc(F)cc1	-	-	-	-
COc1ccccc1Cn1cccc1C=O	-	-	+	-
Cc1ccc(CNc2ccc3c(c2)OCO3)cc1	-	.	+	-
CN1CCN(C2=CC(=O)OC23CCCCC3)CC1	-	.	-	-
O=C(/C=C/c1ccco1)NC(=S)Nc1ccc(N2CCCC2)cc1	-	-	-	13.1
Cc1ccnc(NC(=O)CSc2cc(=O)n(C)c3ccccc23)c1	-	-	+	-
CCO[C@@H]1OC(C(=O)NCc2nc3ccccc3[nH]2)=C[C@H](C2CC2)[C@H]1CCCO	-	-	-	28
CN(C)c1ccccc1C(=O)c1ccccc1N(C)C	-	-	.	55
CCC(C)S(=O)(=O)c1snnc1C (stereo not drawn)	-	.	-	-
CCCc1nn(C)c(C(=O)Nc2cccc(Cl)c2)c1Cl	-	-	-	-
CCCCCCCCCC(=O)Nc1cccnc1	-	-	-	-
CC(=O)c1ccc(NC(=O)c2noc3c2CCCCC3)cc1	-	-	-	-
SMILES	bCat nuc transl	Ins promoter up	Autophagy HCS	MT stabilize HCS
CCCCCCNC(=O)N[C@H](C(=O)NCCC[C@H]1CN2C(=NC[C@H]2C)N1CCC(c1ccccc1)c1ccccc1)C(C)O (stereo partly drawn)	-	-	.	.
CN1CCN(c2ccc(NC(=O)c3cccc(OCc4ccccc4)c3)cc2)CC1	-	-	+	-
COC(=O)c1ccc(C(=O)OC)c(NC(=O)CSc2nc(-c3ccco3)cc(C(F)(F)F)n2)c1	.	.	-	-
O=c1[nH]c(SCc2ccc(Cl)cc2)nc2ccccc12	-	-	-	-
COc1ccc(OC)c(N=c2oc3cc(O)ccc3cc2C(N)=O)c1	-	-	-	-
Cc1ccc(-n2nnnc2SCC(=O)c2cc(C)n(-c3cc(C)on3)c2C)cc1	-	-	-	7.5
CCOc1ncccc1C(=O)OCc1ccc(Cl)cc1	-	-	-	-
Cc1ccc2[nH]c3c(c2c1)CN(C(=O)CN1c2ccc(F)cc2CCC1C)CC3 (stereo not drawn)	-	-	-	37.8
CCN(CC)c1ccc(/C=N/NC(=O)c2cnccn2)cc1	-	-	-	23
O=C(O)CCCCCN1C(=O)/C(=C\c2ccc(-c3ccc(Cl)cc3)o2)SC1=S	-	4.23	.	.
CCN(CC)CCN1C(=O)C(O)=C(C(=O)c2ccc(C)o2)C1c1ccccn1 (stereo not drawn)	.	.	+	-
Cc1cc(/C=C(\C#N)C(=O)NC2CCCCCC2)c(C)[nH]1	-	-	-	-
FC(F)(F)c1cc(-c2cccs2)nc2ncnn12	-	.	-	-
Cc1nn(Cc2ccccc2)c(C)c1NC(=O)c1cc2nc(-c3ccco3)cc(C(F)(F)F)n2n1	-	-	-	-
CCOC(=O)c1cnn(-c2cc(C(C)(C)C)nc3c(-c4ccccc4)c(C)nn23)c1N	-	-	-	-
COc1ccc(C2C(C#N)=C(C)NC3=C2C(=O)c2ccccc23)cc1 (stereo not drawn)	-	.	-	-
Cc1cc2oc(=O)cc(CN3CCN(S(=O)(=O)c4cccs4)CC3)c2cc1C	-	-	-	-
C/C(=N\NC(N)=S)C1C2C3CC4C5CC(C42)C1C53 (stereo not drawn)	-	-	-	7.4
COc1ccc(CCn2c(N)c(C(=O)NCc3ccco3)c3nc4ccccc4nc32)cc1	-	-	-	15.2
Cc1cc(C)nc(N/N=C/C2=C(N3CCOCC3)C(=C/c3ccccc3)/CC2)n1	.	-	-	-
COC(=O)c1ccc(CNC(=O)COC(=O)C2CCC(C(C)(C)C)CC2)cc1 (stereo not drawn)	-	-	-	-
Cc1cc(Cl)n2c(nc3ccccc32)c1C#N	106.5	?	-	-
Cc1ccnc(NC(=O)/C=C/c2cccs2)c1	-	-	-	14.2
COC(=O)c1[nH]c2cc(OC)ccc2c1NC(=O)c1nonc1C	-	-	-	36.5
CCN1CCN(c2cc(C)c3cc(NC(=O)c4ccc(OC)c(OC)c4)ccc3n2)CC1	.	-	+	-
SMILES	bCat nuc transl	Ins promoter up	Autophagy HCS	MT stabilize HCS
Cc1ccccc1CC1S/C(=N/N=C/c2ccco2)NC1=O (stereo not drawn)	-	.	.	.
Clc1ccc(C2=NNC(=NCc3ccc4c(c3)OCO4)SC2)cc1	-	-	-	-
c1ccc(C2NCCn3cccc32)cc1 (stereo not drawn)	-	-	-	-
c1ccc(CCNc2ncnc3nc[nH]c23)cc1	-	-	-	-
CCn1c2ccccc2c2cc(/C=N/NC(=O)c3cccc(C)c3)ccc21	-	-	-	29.6
CCSC1=C(C#N)C(c2ccccc2OC)CC(=O)N1 (stereo not drawn)	-	-	-	-
C=CCNCC(=O)N1N=C(c2ccc3ccccc3c2)CC1c1ccc(OC)cc1 (stereo not drawn)	-	-	+	-
O=C(Nc1ccc(Cl)cn1)c1ccc([N+](=O)[O-])o1	-	-	-	8.3
COc1ccc(NC(=S)NC(NC(C)=O)C(Cl)(Cl)Cl)c([N+](=O)[O-])c1 (stereo not drawn)	-	-	-	-
Cc1ccc(CSc2nc3ccccc3cc2C=O)cc1	-	-	-	21
Cc1cc(S(=O)(=O)n2ccnc2)c(Cl)cc1Cl	-	-	-	-
Cc1ccc(N=Cc2nc(/C=C/c3cccc([N+](=O)[O-])c3)oc2O)cc1	-	-	+	-
CCn1c(C)nc2cc(C(=O)N/N=C(\C)c3ccc(OC)cc3O)ccc21	-	-	-	-
N#Cc1c(C(F)(F)F)cc(-c2ccco2)nc1SCc1ccccn1	-	-	+	-
CCn1c2ccccc2c2cc(/C=N/n3cnnc3)ccc21	-	-	+	-
Nc1nn(-c2ccccc2)c(N)c1N=Nc1ccccc1F	-	-	-	25.7
